The target of data set [1] is T1, C-C chemokine receptor type 5 (Homo sapiens, UniProt P51681). Briefly: Inhibition of human C-C chemokine receptor 5 by displacement of [125I]-labeled MIP-1alpha from CHO cell membranes. (In general: In a radioligand displacement assay an active substance lowers the binding of a labelled ligand.)
Target sequence in this assay (P51681 whole entry): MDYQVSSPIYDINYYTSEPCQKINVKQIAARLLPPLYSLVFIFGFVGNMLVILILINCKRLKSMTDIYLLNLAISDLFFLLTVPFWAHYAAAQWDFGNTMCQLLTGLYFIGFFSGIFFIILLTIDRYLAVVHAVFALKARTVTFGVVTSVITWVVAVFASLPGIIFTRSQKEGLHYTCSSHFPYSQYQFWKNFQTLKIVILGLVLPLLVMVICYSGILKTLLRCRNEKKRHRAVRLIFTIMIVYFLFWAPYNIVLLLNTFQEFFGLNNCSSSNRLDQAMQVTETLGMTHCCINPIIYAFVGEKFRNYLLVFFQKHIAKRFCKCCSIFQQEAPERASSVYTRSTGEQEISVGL
Data set [2] relates to Human immunodeficiency virus 1. Briefly: (§1) In vitro antiviral activity against HIV-1 infected HeLa cells. It counts as functional. The following applies: Human immunodeficiency virus 1, HeLa. The gist of the method: (§2)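 Cell-culture HIV-1 infectivity assay in HeLa cells. Read-out is the IC90, with the IC50 given for some entries.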
For data set [3], the system named is Human immunodeficiency virus 1. Briefly: Concentration required for anti viral activity against BAL-1 strain of HIV-1 was determined using peripheral blood mononuclear cells. The format is functional. The gist of the method: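 Seven-day in vitro infectivity assay in peripheral blood mononuclear cells infected with the HIV-1 BAL-1 strain. Read-out is the IC95.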

In data set [4] the test system is HeLa. Described as §1. It counts as functional, cell-based. To be noted: Homo sapiens. The gist of the method:
as §2

Data set [5] deals with T1, C-C chemokine receptor type 5. Briefly: Inhibitory activity against human CC chemokine receptor 5. The gist of the method:
(§3)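 Displacement of [125I]-labeled MIP-1α from human CCR5 on CHO cell membranes, described as a GP120-membrane-based assay. IC50 values are averages of triplicate measurements, with a standard compound run to check variability between assays. Single-point lines are percent inhibition at 2 μM.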
Target sequence in this assay (P51681 whole entry): as above

For data set [6] the target is unchanged. Briefly: Inhibitory activity against human Chemokine receptor 5 at 2 uM concentration. The gist of the method:
as §3
Target sequence in this assay (P51681 whole entry, looked up): as the sequence (P51681 whole entry) above

Data set [7] has as its system Rattus norvegicus. Briefly: Area under curve in rat after p.o. administration. To be noted: in vivo, po. It counts as ADME, organism-based.
A short description of data set [8]: Plasma clearance in rat. To be noted: read-out: Clp. It counts as ADME, organism-based.
A short description of data set [9]: Oral bioavailability in rat. It counts as ADME, organism-based. The following applies: in vivo.
Data set [10] is described as follows: Hafl life rat. It counts as ADME, organism-based. The following applies: in vivo.
Data set [11] addresses T1, C-C chemokine receptor type 5. Briefly: Inhibitory activity against human […] chemokine receptor 5 when co-administered with compound 8g.
Target sequence in this assay (P51681 whole entry): as above
Data set [12] has as its system HeLa. Briefly: In vitro antiviral activity against HIV-1 infected HeLa cells when co-administered with compound 8g. The following applies: Homo sapiens. It counts as functional. The gist of the method: as §2
The test system of data set [13] is HeLa. Briefly: In vitro antiviral activity against HIV-1 infected HeLa cells from GP120-membrane-based assay. The following applies: Homo sapiens. The format is functional. The gist of the method:
as §2

Data set [14] in a line: Hafl life in rat. It counts as ADME, organism-based. To be noted: in vivo.
The target in data set [15] is T1, C-C chemokine receptor type 5. Briefly: Inhibitory concentration to displace [125I]-MIP-1 alpha from CX3C chemokine receptor 5. The gist of the method:
as §3
Target sequence in this assay (P51681 whole entry): as above

For data set [16] the target is unchanged. Briefly: Inhibitory concentration to displace [125I]-MIP-1 alpha from human […] chemokine receptor 5 expressed in CHO cell. The format is cell-based. The gist of the method: as §3
Target sequence in this assay (P51681 whole entry): as above
Data set [17] has the same target. Briefly: Inhibitory activity against human Chemokine receptor 5 when co-administered with compound 8f. The gist of the method: as §3
Target sequence in this assay (P51681 whole entry): as above
Data set [18] deals with HeLa. Briefly: In vitro antiviral activity against HIV-1 infected HeLa cells when co-administered with compound 8f. It counts as functional. To be noted: Homo sapiens. The gist of the method: as §2

As usually defined, the IC50 is the concentration that gives 50% inhibition. A word on the IC90: it is the concentration needed for an effect of 90%. Regarding `O=C(O)[C@@H](C1CCCCC1)N1C[C@H](CN2CCC(c3cc(-c4cccc5ccccc45)[nH]n3)CC2)[C@@H](c2ccccc2)C1`, in data set [1], the IC50 worked out at 7.5 nM. In addition, in data set [2], the concentration for an effect of 90% (IC90) is > 300 nM.

For orientation: IC95 means the concentration needed for an effect of 95%. A low value points to greater potency. As to `CCN(C(=O)OCc1ccccc1)C1CCN(CC[C@H](CN(C)S(=O)(=O)c2ccccc2)c2cccc(Cl)c2)CC1`, the 50% inhibitory concentration (IC50) in data set [1] turned out to be 2.4 nM. This compound displayed an IC95 in data set [3] of 13 nM.

The compound `O=C(O)[C@@H](C1CCCCC1)N1C[C@H](CN2CCC(c3cc(-c4ccc(Cl)cc4)n[nH]3)CC2)[C@@H](c2cccc(F)c2)C1` came in with an IC50 in [1] of 4 nM. Further, the 90% effect concentration (IC90) in data set [2] is > 300 nM.

On to `CCn1nc(-c2ccc(C#N)cc2)cc1C1CCN(C[C@H]2CN([C@@H](C(=O)O)C3CCCCC3)C[C@@H]2c2ccccc2)CC1`, for which the IC50 in [4] came to 33 nM; in [5] it was 16 nM. The IC90 in data set [2] was > 300 nM.

Consider `N#Cc1ccc(-c2cc(C3CCN(C[C@H]4CN([C@@H](C(=O)O)C5CCCCC5)C[C@@H]4c4ccccc4)CC3)n[nH]2)cc1`, for which the IC50 in data set [1] is 7.5 nM; in data set [4], 100 nM. Also, in [2], the IC90 was > 300 nM.

Take `CCCn1ncc(CCc2ccccc2)c1C1CCN(C[C@H]2CN([C@@H](C(=O)O)C3CCCCC3)C[C@@H]2c2ccccc2)CC1`: in data set [1], the half-inhibitory concentration (IC50) was 0.6 nM. In [2], this compound came in with a 90% effect concentration (IC90) of 11 nM.

The inhibition is the relative decrease from the control value, in per cent. The low end stands for little suppression, the high end for strong suppression. The compound `CCc1cc(CCc2ccccc2)n(C2CCN(C[C@H]3CN([C@@H](C(=O)O)C4CCCCC4)C[C@@H]3c3ccccc3)CC2)n1` registered an inhibition in [6] of 82%.

One may read the bioavailability as dose-corrected exposure relative to a reference, in per cent. Read a high bioavailability as much systemic uptake. One may read the half-life as the time needed for the level to fall by half in the phase considered. In [1], `CCn1nc(CCc2ccccc2)cc1C1CCN(C[C@H]2CN([C@@H](C(=O)O)C3CCCCC3)C[C@@H]2c2cccc(F)c2)CC1` showed an IC50 of 2.2 nM. Besides, in [7], the “AUC N” value worked out at 0.01 uM hr dose-1. Also, the clearance in data set [8] stood at 72 mL/min/kg. Further, the bioavailability in data set [9] was determined as 3.2%. In [10], this compound gave a half-life of 27 min. The compound also returned an IC90 in [2] of 11 nM.

In [1], `CCn1nc(-c2cccc3ccccc23)cc1C1CCN(C[C@H]2CN([C@@H](C(=O)O)C3CCCCC3)C[C@@H]2c2cccc(F)c2)CC1` showed an IC50 of 16 nM.

Turning to `Cn1ncc(CCc2ccccc2)c1C1CCN(C[C@H]2CN([C@@H](C(=O)O)C3CCCCC3)C[C@@H]2c2ccccc2)CC1`, the concentration for half-maximal inhibition (IC50) in [1] was 1 nM. Also, it took 3.7 nM to reach the 90% level in data set [2] (IC90).

For `CCc1cc(CCc2ccccc2)nn1C1CCN(C[C@H]2CN([C@@H](C(=O)O)C3CCCCC3)C[C@@H]2c2ccccc2)CC1`, the IC50 in [11] amounted to 105 nM. Besides, the concentration for an effect of 90% (IC90) in [12] is > 300 nM.

`CCCn1cc(CCc2ccccc2)c(C2CCN(C[C@H]3CN([C@@H](C(=O)O)C4CCCCC4)C[C@@H]3c3ccccc3)CC2)n1`: in data set [1], the IC50 was determined as 9 nM.

On to `Cn1cc(CCc2ccccc2)c(C2CCN(C[C@H]3CN([C@@H](C(=O)O)C4CCCCC4)C[C@@H]3c3ccccc3)CC2)n1`, for which the concentration for half-maximal inhibition (IC50) in data set [1] was 23 nM.

`Cc1cc(-c2ccccc2)n(C2CCN(C[C@H]3CN([C@@H](C(=O)O)C4CCCCC4)C[C@@H]3c3ccccc3)CC2)n1` displayed an inhibition in [6] of 65%.

For `CCn1ncc(Cc2ccccc2)c1C1CCN(C[C@H]2CN([C@@H](C(=O)O)C3CCCCC3)C[C@@H]2c2ccccc2)CC1`, the values for the IC90 in data set [2] and in [13] were 3.7 nM and 10 nM, respectively. Besides, half-maximal inhibition in data set [5] (IC50) was put at 3 nM.

For the compound `COc1ccc(-c2cc(C3CCN(C[C@H]4CN([C@@H](C(=O)O)C5CCCCC5)C[C@@H]4c4cccc(F)c4)CC3)[nH]n2)cc1`, in data set [1], the concentration for half-maximal inhibition (IC50) stood at 12 nM. Moreover, the IC90 in [2] was > 300 nM.

Turning to `O=C(O)[C@@H](C1CCCCC1)N1C[C@H](CN2CCC(c3oncc3Cc3ccccc3)CC2)[C@@H](c2ccccc2)C1`, the “AUC N” value in [7] turned out to be 0.03 uM hr dose-1. In data set [8], the clearance came out at 67 mL/min/kg. Also, the bioavailability in [9] was found to be 5.9%. Besides, the IC90 in data set [2] was determined as 0.4 nM. Also, the IC50 in data set [5] turned out to be 0.8 nM.

Regarding `Cc1cc(-c2ccccc2)nn1C1CCN(C[C@H]2CN([C@@H](C(=O)O)C3CCCCC3)C[C@@H]2c2ccccc2)CC1`, the inhibition in [6] was 79%.

Turning to `CCn1nc(Cc2ccccc2)cc1C1CCN(C[C@H]2CN([C@@H](C(=O)O)C3CCCCC3)C[C@@H]2c2ccccc2)CC1`, the “AUC N” value in data set [7] is on record as 0.02 uM hr dose-1. The clearance in [8] was found to be 64 mL/min/kg. The same compound returned a bioavailability in [9] of 4.1%. This compound also returned an IC90 in data set [2] of 0.4 nM. The compound further gave a half-life in [14] of 49.2 min. The IC50 in data set [15] worked out at 2.1 nM; in data set [16] it was 1.2 nM.

In turn, `O=C(O)[C@@H](C1CCCCC1)N1C[C@H](CN2CCC(c3cc(-c4ccc(Cl)cc4Cl)[nH]n3)CC2)[C@@H](c2cccc(F)c2)C1` gave an IC50 in data set [1] of 9 nM. Besides, the IC90 in [2] is > 300 nM.

As for `CCn1ncc(CCc2ccccc2)c1C1CCN(C[C@H]2CN([C@@H](C(=O)O)C3CCCCC3)C[C@@H]2c2ccccc2)CC1`, the “AUC N” value in data set [7] was 0.01 uM hr dose-1. Besides, the clearance in [8] worked out at 79 mL/min/kg. The same compound registered a bioavailability in data set [9] of 2.6%. Moreover, the IC90 in data set [2] turned out to be 0.4 nM. This compound showed a concentration for half-maximal inhibition (IC50) in data set [5] of 0.6 nM.

With `O=C(O)[C@@H](C1CCCCC1)N1C[C@H](CN2CCC(CCCc3ccccc3)CC2)[C@@H](c2ccccc2)C1`, the IC50 in data set [1] turned out to be 0.2 nM. For the same compound, the concentration for an effect of 95% (IC95) in [3] came out at 93 nM.

As to `CCn1nc(-c2ccccc2)cc1C1CCN(C[C@H]2CN([C@@H](C(=O)O)C3CCCCC3)C[C@@H]2c2ccccc2)CC1`, in [7], the “AUC N” value was found to be 1.7 uM hr dose-1. Besides, the clearance in [8] was found to be 3.8 mL/min/kg. Further, the bioavailability in data set [9] came to 21%. This compound showed a half-life in [10] of 90 min. The IC50 in data set [4] is 100 nM; in [5], 22 nM. Moreover, the IC90 in [2] is > 300 nM.

As for `CCc1cc(Cc2ccccc2)n(C2CCN(C[C@H]3CN([C@@H](C(=O)O)C4CCCCC4)C[C@@H]3c3ccccc3)CC2)n1`, in [17], the IC50 is 78 nM. For the same compound, the IC90 in data set [18] was > 300 nM.

(Values after ChEMBL document CHEMBL1147444, “Antagonists of human CCR5 receptor containing 4-(pyrazolyl)piperidine side chains. Part 1: Discovery and SAR study of 4-pyrazolylpiperidine side chains” (Bioorg Med Chem Lett, 2004).)
